Results on two compounds are retold here after article PMC8897208 (Acta Pharmaceutica Sinica. B, 2021).

Experiment [1] addresses T1, SIRT6 (Homo sapiens, UniProt Q8N6T7). The experiment is described as follows: Fluor de Lys. The class given is biochemical. The procedure, abridged:
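Recombinant SIRT6 was expressed in E. coli BL21 in LB with 100 μg/mL ampicillin at 37 °C. Expression was induced with 0.5 mmol/L IPTG at OD600 0.8, then grown 18 h at 16 °C and purified by an earlier method.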

The target of experiment [2] is T1, SIRT6. Put plainly: In vitro nucleosome deacetylation assay. The class given is biochemical. Conditions: 10 mmol/L, H3K9Ac and H3K18Ac, Western blot. The procedure, abridged: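 Nucleosomes were isolated from HeLa cells and deacetylated in vitro by SIRT6 in the presence of NAD+. H3K9Ac and H3K18Ac were detected by Western blot.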
For orientation: A western blot detects proteins with antibodies after separation by electrophoresis.

T1 sequence (Q8N6T7 whole entry): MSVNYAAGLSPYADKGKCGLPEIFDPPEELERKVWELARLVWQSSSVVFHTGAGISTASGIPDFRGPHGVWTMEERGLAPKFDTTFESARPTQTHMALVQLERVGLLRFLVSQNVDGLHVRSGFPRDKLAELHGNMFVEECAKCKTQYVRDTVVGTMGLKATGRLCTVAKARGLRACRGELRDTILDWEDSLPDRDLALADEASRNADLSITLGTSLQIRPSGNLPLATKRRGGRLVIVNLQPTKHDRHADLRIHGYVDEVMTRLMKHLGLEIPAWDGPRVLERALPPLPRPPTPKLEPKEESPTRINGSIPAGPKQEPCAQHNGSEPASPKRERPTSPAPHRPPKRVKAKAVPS

`Nc1nonc1-n1cc(C(=O)N/N=C/c2ccccc2O)nn1` [JYQ-1] gave an IC50 in experiment [1] of 26.8 µM. The “inhibition ratio at 50 μmol/L” value in experiment [1] (FDL assay, substrate Ac-RHKK-Ac-AMC, 50 μmol/L compound) is recorded as 64.18%.
Turning to `NC(=O)c1cccnc1` [nicotinamide, reference compound], the “inhibition of SIRT6 deacetylation on nucleosomes” value in experiment [2] was “weak inhibition”.

By IC50 is commonly meant the concentration that gives 50% inhibition. A higher IC50 goes with weaker potency in that assay.
